This note sets out measurements from ChEMBL document CHEMBL4425127 (J Med Chem, 2016).

Molecules are shown by their SMILES. The source made the active and inactive calls.

Broadly, the IC50 is the concentration that gives 50% inhibition. What is called EC50 is the concentration needed to bring the measured effect to its halfway point. The half-life is the time needed for the level to fall by half in the phase considered. Broadly, the Kd is the free concentration of one partner at which half of the binding sites on the other are occupied at equilibrium, for simple one-to-one binding.

Series [1] is described as follows: Inhibition of recombinant Influenza A virus (A/Moscow/10/99(H3N2)) Neuraminidase N2 expressed in baculovirus infected insect cells using 4-MU-NANA as substrate preincubated for 30 mins followed by substrate addition by microplate reader analysis. Further details: species or system Influenza A virus (A/Moscow/10/1999(H3N2)). In outline:
(§1)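 Purified recombinant NA, with activity pre-set to roughly 10–50 nM in PBS, preincubated with serial 5-fold inhibitor dilutions in PBS (top 1 mM) at 37 °C for 30 min. MUNANA solution (167 μM, PBS) then added. Fluorescence read at ex 355/em 460 nm.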

Series [2] is described as follows: Inhibition of recombinant Influenza A virus (A/Anhui/1/2013(H7N9)) Neuraminidase N9 expressed in baculovirus infected insect cells using 4-MU-NANA as substrate preincubated for 30 mins followed by substrate addition by microplate reader analysis. In outline:
as §1

Series [3] is described as follows: Aqueous solubility of compound. The conditions noted are these: buffer. The format is physicochemical.
Series [4] has as its system Influenza A virus H3N2. As to the kind of experiment: Antiviral activity against Influenza A virus (A/Moscow/10/99(H3N2)) expressing A/Puerto Rico/8/34(H1N1) genes infected in MDCK cells assessed as reduction in viral replication after 72 hrs by hemagglutination test. The conditions noted are these: Influenza A virus, A/Moscow/10/1999(H3N2), MDCK, 72 h; read-out: EC50. The format is functional, organism-based, A/Moscow/10/1999(H3N2).

In series [5] the test system is Influenza A virus. Nature of the series: Antiviral activity against Influenza A virus (A/Anhui/1/2013(H7N9)) expressing A/Puerto Rico/8/34(H1N1) genes infected in MDCK cells assessed as reduction in viral replication after 72 hrs by hemagglutination test. It is filed as functional, organism-based.
The next series deals with MDCK. As to the kind of experiment: Cytotoxicity against MDCK cells assessed as reduction in cell viability after 72 hrs by MTT assay. The format is cell-based, Canis lupus familiaris. Conditions: dog. Background: Tetrazolium dyes change colour on reduction, which living cells bring about.
The subject of series [6] is Influenza A virus H3N2. Nature of the series: Induction of viral aggregation in Influenza A virus (A/Moscow/10/99(H3N2)) at 1 mM after 3 hrs by transmission electron microscopic analysis. Conditions: A/Moscow/10/1999(H3N2). The format is functional, organism-based. Summed up: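 Virus (10^7 pfu in 150 μL DMEM) incubated at 37 °C for 3 h with 10 μL of 1 mM inhibitor stock in PBS, or without; then processed for transmission electron microscopy.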

Series [7] concerns Influenza A virus. As to the kind of experiment: Antiviral activity against Influenza A virus (A/Puerto Rico/8/34(H1N1)) infected in MDCK cells assessed as plaque reduction after 72 hrs by toluidine blue staining based method. The format is functional, A/Puerto Rico/8/1934(H1N1).
The nature of series [8]: Half life in Sprague-Dawley rat at 6 umol/kg, iv by HPLC analysis. It is filed as ADME, organism-based. Conditions: in vivo. Summed up: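 Rats (n = 5) received a single tail-vein injection in physiological saline. Plasma levels measured by HPLC, using a reversed-phase C18 gradient with ammonium-containing aqueous/acetonitrile eluents over 5 min at 0.6 mL/min.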
Series [9] concerns Influenza A virus. Nature of the series: Antiviral activity against Influenza A virus (A/Puerto Rico/8/34(H1N1)) infected in Balb/c mouse assessed as protection against lethal virus challenge by measuring body weight at 5 to 10 mg/kg qd administered intranasally for 7 days starting from 1 day post infection measured for 14 days. The conditions noted are these: A/Puerto Rico/8/1934(H1N1). The format is functional, organism-based. In outline:
(§2)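 BALB/c mice (6 per group) inoculated intranasally under anaesthesia with 10^5 pfu in 40 μL PBS. Inhibitor given intranasally in 40 μL PBS, either daily for 7 days from day 1 or once at 2 h pi; PBS-treated infected and uninfected controls. Weight and survival followed for 14 days; death counted at 25% weight loss or moribund. Mantel–Cox test.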

In series [10] the test system is Influenza A virus. As to the kind of experiment: Antiviral activity against Influenza A virus (A/Puerto Rico/8/34(H1N1)) infected in Balb/c mouse assessed as protection against lethal virus challenge by measuring mouse survival at 5 to 10 mg/kg qd administered intranasally for 7 days starting from 1 day post infection measured for 14 days. It is filed as functional, organism-based. The conditions noted are these: A/Puerto Rico/8/1934(H1N1). Summed up: as §2

Series [11] has as its system Influenza A virus. Nature of the series: Antiviral activity against Influenza A virus (A/Puerto Rico/8/34(H1N1)) infected in Balb/c mouse assessed as protection against lethal virus challenge by measuring body weight at 20 mg/kg administered intranasally as single dose at 2 hrs post infection measured up to 14 days post treatment relative to control. The format is functional, A/Puerto Rico/8/1934(H1N1). Summed up: as §2

Series [12] deals with Influenza A virus. Nature of the series: Antiviral activity against Influenza A virus (A/Puerto Rico/8/34(H1N1)) infected in Balb/c mouse assessed as protection against lethal virus challenge by measuring mouse survival at 20 mg/kg administered intranasally as single dose at 2 hrs post infection measured up to 14 days post treatment relative to control. The format is functional, A/Puerto Rico/8/1934(H1N1). In outline:
as §2

The test system of series [13] is Influenza A virus. Nature of the series: Antiviral activity against Influenza A virus (A/Puerto Rico/8/34(H1N1)) assessed as decrease in lung lesions at 20 mg/kg qd administered intranasally as single dose at 2 hrs post infection measured after 7 days post infection by hematoxylin and eosin staining based microscopic analysis. The format is functional, organism-based. Conditions: A/Puerto Rico/8/1934(H1N1).

Series [14] deals with Influenza A virus. As to the kind of experiment: Antiviral activity against Influenza A virus (A/Puerto Rico/8/34(H1N1)) infected in Balb/c mouse assessed as bronchial wall thickening in lungs at 5 mg/kg qd administered intranasally for 7 days starting from 1 day post infection by hematoxylin and eosin staining based microscopic analysis. The format is functional, organism-based. The conditions noted are these: A/Puerto Rico/8/1934(H1N1).

Series [15] relates to Influenza A virus. Nature of the series: Antiviral activity against Influenza A virus (A/Puerto Rico/8/34(H1N1)) infected in Balb/c mouse assessed as bronchial wall thickening in lungs at 20 mg/kg qd administered intranasally as single dose at 2 hrs post infection measured after 7 days post infection by hematoxylin and eosin staining based microscopic analysis. It is filed as functional, organism-based. The conditions noted are these: A/Puerto Rico/8/1934(H1N1).

The subject of series [16] is Influenza A virus. As to the kind of experiment: Antiviral activity against Influenza A virus (A/Puerto Rico/8/34(H1N1)) infected in Balb/c mouse assessed as immune cell infiltration in lungs at 5 mg/kg qd administered intranasally for 7 days starting from 1 day post infection by hematoxylin and eosin staining based microscopic analysis. The format is functional, organism-based. Conditions: A/Puerto Rico/8/1934(H1N1).

The subject of series [17] is Influenza A virus. Nature of the series: Antiviral activity against Influenza A virus (A/Puerto Rico/8/34(H1N1)) infected in Balb/c mouse assessed as immune cell infiltration in lungs at 20 mg/kg qd administered intranasally as single dose at 2 hrs post infection measured after 7 days post infection by hematoxylin and eosin staining based microscopic analysis. The conditions noted are these: A/Puerto Rico/8/1934(H1N1). It is filed as functional, organism-based.

The test system of series [18] is Influenza A virus. Nature of the series: Antiviral activity against Influenza A virus (A/Puerto Rico/8/34(H1N1)) infected in Balb/c mouse assessed as respiratory epithelium desquamation at 5 mg/kg qd administered intranasally for 7 days starting from 1 day post infection by hematoxylin and eosin staining based microscopic analysis. It is filed as functional, organism-based. The conditions noted are these: A/Puerto Rico/8/1934(H1N1).

The subject of series [19] is Influenza A virus. Nature of the series: Antiviral activity against Influenza A virus (A/Puerto Rico/8/34(H1N1)) infected in Balb/c mouse assessed as respiratory epithelium desquamation at 20 mg/kg qd administered intranasally as single dose at 2 hrs post infection measured after 7 days post infection by hematoxylin and eosin staining based microscopic analysis. It is filed as functional, organism-based. The conditions noted are these: A/Puerto Rico/8/1934(H1N1).

Series [20] has as its system Influenza A virus. As to the kind of experiment: Antiviral activity against Influenza A virus (A/Puerto Rico/8/34(H1N1)) assessed as decrease in lung lesions at 10 mg/kg qd administered intranasally for 7 days starting from 1 day post infection by hematoxylin and eosin staining based microscopic analysis. The format is functional, organism-based. Conditions: A/Puerto Rico/8/1934(H1N1).

Series [21] is described as follows: Binding affinity to recombinant Influenza A virus (A/Moscow/10/99(H3N2)) Neuraminidase N2 expressed in baculovirus infected insect cells measured up to 400 sec by surface plasmon resonance analysis. Further details: species or system Influenza A virus (A/Moscow/10/1999(H3N2)). Summed up:
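NA covalently immobilised on CM5 chip by amine coupling. Analyte passed over at several concentrations in running buffer. BSA served as negative control protein. Constants from a steady-state affinity model; triplicate experiments.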

Series [22] deals with Influenza A virus. Nature of the series: Antiviral activity against Influenza A virus (A/Puerto Rico/8/34(H1N1)) infected in Balb/c mouse assessed as protection against lethal virus challenge by measuring body weight at 20 mg/kg administered intranasally as single dose at 2 hrs post infection measured up to 9 days post treatment. It is filed as functional, organism-based. The conditions noted are these: A/Puerto Rico/8/1934(H1N1). In outline: as §2

Series [23] has as its system Influenza A virus. As to the kind of experiment: Antiviral activity against Influenza A virus (A/Puerto Rico/8/34(H1N1)) infected in Balb/c mouse assessed as protection against lethal virus challenge by measuring mouse survival at 20 mg/kg administered intranasally as single dose at 2 hrs post infection measured up to 9 days post treatment. It is filed as functional, organism-based. The conditions noted are these: A/Puerto Rico/8/1934(H1N1). In outline:
as §2

Turning to `CC(=O)N[C@H]1[C@H]([C@H](OC(=O)NCCOCCOCCOCCOCCOCCOCCOCCOCCOCCOCCOCCOCc2cn(CC(Cn3cc(COCCOCCOCCOCCOCCOCCOCCOCCOCCOCCOCCOCCNC(=O)O[C@@H]([C@@H]4OC(C(=O)O)=C[C@H](NC(=N)N)[C@H]4NC(C)=O)[C@H](O)CO)nn3)(Cn3cc(COCCOCCOCCOCCOCCOCCOCCOCCOCCOCCOCCOCCNC(=O)O[C@@H]([C@@H]4OC(C(=O)O)=C[C@H](NC(=N)N)[C@H]4NC(C)=O)[C@H](O)CO)nn3)Cn3cc(COCCOCCOCCOCCOCCOCCOCCOCCOCCOCCOCCOCCNC(=O)O[C@@H]([C@@H]4OC(C(=O)O)=C[C@H](NC(=N)N)[C@H]4NC(C)=O)[C@H](O)CO)nn3)nn2)[C@H](O)CO)OC(C(=O)O)=C[C@@H]1NC(=N)N` (stereo partly drawn), the IC50 amounted to 2.8 nM in [1] and 0.8 nM in [2]. Further, the solubility result in series [3] is “Soluble”. The EC50 with Influenza A virus H3N2 [4] worked out at 3.5 nM; in the series with Influenza A virus [5], 1.2 nM. In addition, the Activity entry in the series on MDCK is given as “Non-Toxic”; in the series with Influenza A virus [7], below 4 nM; with Influenza A virus [11], 100%; in the series with Influenza A virus [12], 100%. Also, in the series on Influenza A virus H3N2 [6], the outcome was inactive. Moreover, the half-life in series [8] worked out at 1.2 h. Also, the outcome with Influenza A virus [9], in the series with Influenza A virus [10], in the series on Influenza A virus [13], in the series on Influenza A virus [14], with Influenza A virus [15] and with Influenza A virus [16] was Active. Besides, the outcome with Influenza A virus [17], in the series with Influenza A virus [18], with Influenza A virus [19] and in the series with Influenza A virus [20] was Active.
For `CC(=O)N[C@H]1[C@H]([C@H](O)[C@H](O)CO)OC(C(=O)O)=C[C@@H]1NC(=N)N` [ZANAMIVIR], the values for the IC50 in series [1] and in series [2] were 3 nM and 1.5 nM, respectively. Further, the Kd in series [21] worked out at 1.1 nM. Further, the EC50 was determined as 17.7 nM in the series on Influenza A virus H3N2 [4] and 6.1 nM with Influenza A virus [5]. For the same compound, the result in the series on Influenza A virus [9] and in the series on Influenza A virus [10] was Active. Moreover, the outcome in the series with Influenza A virus [22], in the series with Influenza A virus [23], in the series on Influenza A virus [13], in the series with Influenza A virus [14], in the series on Influenza A virus [15] and in the series on Influenza A virus [16] was inactive. Moreover, the outcome in the series on Influenza A virus [17], with Influenza A virus [18], in the series on Influenza A virus [19] and in the series with Influenza A virus [20] was inactive.
`CCC(CC)O[C@@H]1C=C(C(=O)O)C[C@H](N)[C@H]1NC(C)=O` [OSELTAMIVIR CARBOXYLATE]: the IC50 was 0.4 nM in series [1] and 0.8 nM in [2]. Besides, the EC50 in the series on Influenza A virus H3N2 [4] came out at 7.1 nM; in the series with Influenza A virus [5], 12.3 nM. Further, the Activity result in the series on MDCK was “Non-Toxic”.
